Results from ChEMBL document CHEMBL2203129, “Structure-activity relationship studies of naphthol AS-E and its derivatives as anticancer agents by inhibiting CREB-mediated gene transcription” (Bioorg Med Chem, 2012).
pIC50: −log10 of the molar value. The source made the active and inactive calls. No cut-off for these calls is given here.

Key:
MDA-MB-468 = assay: Growth inhibition of human MDA-MB-468 cells after 72 hrs by MTT assay; format: functional; details: MDA-MB-468, 72 h
MDA-MB-231 = assay: Growth inhibition of human MDA-MB-231 cells after 72 hrs by MTT assay; format: functional; details: MDA-MB-231, 72 h
MCF7 [1] = assay: Growth inhibition of human MCF7 cells after 72 hrs by MTT assay; format: functional; details: MCF7, 72 h
A549 [2] = assay: Growth inhibition of human A549 cells after 72 hrs by MTT assay; format: functional; details: A549, 72 h
[3] = Inhibition of CREB-mediated gene transcription in human HEK293T cells by renilla luciferase reporter assay; format: cell-based; details: HEK-293T
How it was run: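 HEK 293T cells transfected with pCRE-RLuc, replated after 3 h and attached overnight; compound added, then forskolin (final 10 µM) 30 min later; 5 h at 37 °C.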

[4] = Inhibition of KIX domain of CBP interaction with KID domain of CREB after 20-24 hrs by Renilla luciferase complementation assay
How it was run: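 RLucC-KIX (20 ng) and KID-RLucN lysate (1.0 µg) per reaction in Renilla lysis buffer with compound, incubated at 4 °C for 20–24 h; residual luminescence read with benzyl-coelenterazine in PBS pH 7.4.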

A549 [5] = assay: Inhibition of CREB in human A549 cells assessed as reduction in VEGF level at 2.5 to 10 uM after 24 hrs by ELISA; format: cell-based
How it was run: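 A549 cells treated in duplicate for 24 h; VEGF in culture medium measured by ELISA and normalized to medium protein concentration; one-way ANOVA.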

A549 [6] = assay: Inhibition of CREB in human A549 cells assessed as reduction in Bcl-2 protein expression at 5 to 10 uM after 48 hrs by Western blot analysis; format: cell-based
How it was run: (§1)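 Exponentially growing A549 cells treated 48 h; washed in cold PBS, lysed in NP-40 buffer (50 mM Tris pH 8.0, 5 mM EDTA, 150 mM NaCl, 1 mM DTT, 0.5% NP-40) with 8 M urea. Equal protein on 10% SDS-PAGE, PVDF transfer, antibody detection; GAPDH loading control.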

HFF = assay: Cytotoxicity against human HFF cells assessed as effect on cell viability at 5 to 10 uM after 48 hrs by trypan blue exclusion assay; format: cell-based
How it was run: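 HFF cells (maintained in DMEM, 10% FBS, 37 °C, 5% CO2) exposed to increasing compound concentrations in triplicate for 48 h; live cells counted by trypan blue exclusion.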

HMEC = assay: Cytotoxicity against HMEC assessed as effect on cell viability at less than or equal to 10 uM after 48 hrs by trypan blue exclusion assay; format: cell-based; details: human
How it was run: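 HMEC grown in MEGM complete medium, switched to DMEM with 10% FBS and penicillin/streptomycin on the day of treatment; compound added at various concentrations, triplicate, 48 h at 37 °C, 5% CO2. Live cells counted by trypan blue exclusion; one-way ANOVA.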

MCF7 [7] = assay: Cytotoxicity against human MCF7 cells expressing wild type CREB assessed as reduction in cell proliferation at 0.5 to 10 uM after 48 hrs by MTT assay; format: functional, cell-based
How it was run: (§2)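 MCF-7 cells stably transfected with Flag-tagged VP16-CREB (G418 2 mg/mL selection; expression checked by anti-FLAG blot) alongside parental MCF-7. Compound at indicated concentrations in triplicate for 48 h; live cells quantified with MTT reagent; Student's t-test.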

MCF7 [8] = assay: Cytotoxicity against human MCF7 cells expressing VP16-CREB mutant assessed as effect on cell proliferation at 0.5 to 10 uM after 48 hrs by MTT assay; format: functional, cell-based; how it was run: as §2
A549 [9] = assay: Induction of apoptosis in human A549 cells assessed as necrotic cells at 10 uM after 48 hrs by Annexin V-FITC/PI staining based flow cytometry (reference value: 1.5%); format: functional
A549 [10] = assay: Induction of apoptosis in human A549 cells assessed as late apoptotic cells at 10 uM after 48 hrs by Annexin V-FITC/PI staining based flow cytometry (reference value: 2.98%); format: functional
A549 [11] = assay: Induction of apoptosis in human A549 cells assessed as early apoptotic cells at 10 uM after 48 hrs by Annexin V-FITC/PI staining based flow cytometry (reference value: […]); format: functional
A549 [12] = assay: Induction of apoptosis in human A549 cells assessed as viable cells at 10 uM after 48 hrs by Annexin V-FITC/PI staining based flow cytometry (reference value: 91.6%); format: functional; details: A549, 48 h, read-out: Activity
A549 [13] = assay: Induction of apoptosis in human A549 cells assessed as necrotic cells at 7.5 uM after 48 hrs by Annexin V-FITC/PI staining based flow cytometry (reference value: 1.5%); format: functional
A549 [14] = assay: Induction of apoptosis in human A549 cells assessed as late apoptotic cells at 7.5 uM after 48 hrs by Annexin V-FITC/PI staining based flow cytometry (reference value: 2.98%); format: functional
A549 [15] = assay: Induction of apoptosis in human A549 cells assessed as early apoptotic cells at 7.5 uM after 48 hrs by Annexin V-FITC/PI staining based flow cytometry (reference value: […]); format: functional
A549 [16] = assay: Induction of apoptosis in human A549 cells assessed as viable cells at 7.5 uM after 48 hrs by Annexin V-FITC/PI staining based flow cytometry (reference value: 91.6%); format: functional; details: A549, 48 h, read-out: Activity
A549 [17] = assay: Induction of apoptosis in human A549 cells assessed as necrotic cells at 5 uM after 48 hrs by Annexin V-FITC/PI staining based flow cytometry (reference value: 1.5%); format: functional
A549 [18] = assay: Induction of apoptosis in human A549 cells assessed as late apoptotic cells at 5 uM after 48 hrs by Annexin V-FITC/PI staining based flow cytometry (reference value: 2.98%); format: functional
A549 [19] = assay: Induction of apoptosis in human A549 cells assessed as early apoptotic cells at 5 uM after 48 hrs by Annexin V-FITC/PI staining based flow cytometry (reference value: […]); format: functional
A549 [20] = assay: Induction of apoptosis in human A549 cells assessed as viable cells at 5 uM after 48 hrs by Annexin V-FITC/PI staining based flow cytometry (reference value: 91.6%); format: functional; details: A549, 48 h, read-out: Activity
A549 [21] = assay: Induction of apoptosis in human A549 cells assessed as PARP cleavage at 5 to 10 uM after 48 hrs by Western blot analysis; format: functional, cell-based; how it was run: as §1
[22] = biological target: Cellular tumor antigen p53 (Homo sapiens) (UniProt P04637); assay: Inhibition of p53 in human A549 cells assessed as effect on p21 gene expression at 1 to 10 uM after 4 hrs by quantitative RT-PCR analysis; format: cell-based
Cellular tumor antigen p53 (Homo sapiens), sequence (P04637 whole entry, looked up): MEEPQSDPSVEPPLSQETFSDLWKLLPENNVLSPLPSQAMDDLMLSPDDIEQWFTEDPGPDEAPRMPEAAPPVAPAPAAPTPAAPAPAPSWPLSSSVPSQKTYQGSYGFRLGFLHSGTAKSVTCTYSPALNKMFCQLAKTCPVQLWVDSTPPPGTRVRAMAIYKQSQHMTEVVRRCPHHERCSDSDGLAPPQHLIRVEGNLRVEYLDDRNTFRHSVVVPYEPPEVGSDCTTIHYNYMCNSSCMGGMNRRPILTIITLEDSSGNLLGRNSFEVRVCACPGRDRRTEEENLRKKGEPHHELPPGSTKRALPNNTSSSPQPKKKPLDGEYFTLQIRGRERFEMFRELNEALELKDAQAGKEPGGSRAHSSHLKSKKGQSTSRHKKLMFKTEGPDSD
How it was run: (§3)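 A549 cells treated in duplicate for 4 h; total RNA DNase-treated (37 °C, 30 min), reverse-transcribed with random hexamers; qPCR with SYBR Green normalized to HPRT; one-way ANOVA.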

A549 [23] = assay: Inhibition of CREB in human A549 cells assessed as reduction in VEGF gene expression at 10 uM after 4 hrs by quantitative RT-PCR analysis; format: cell-based
A549 [24] = assay: Inhibition of CREB in human A549 cells assessed as reduction in Bcl-2 gene expression at 1 to 10 uM after 4 hrs by quantitative RT-PCR analysis; format: cell-based; how it was run: as §3
[25] = biological target: Cellular tumor antigen p53 (Homo sapiens) (UniProt P04637); assay: Inhibition of p53 transfected in HEK293T cells assessed as gene transcription after 5 hrs by Renilla luciferase reporter assay; format: cell-based; details: HEK-293T
[26] = biological target: Cellular tumor antigen p53 (Homo sapiens) (UniProt P04637); assay: Inhibition of p53 in human A549 cells assessed as effect on p21 protein expression at 5 to 10 uM after 48 hrs by Western blot analysis; format: cell-based; how it was run: as §1
MCF7 [27] = assay: Cytotoxicity against human MCF7 cells expressing wild type CREB assessed as reduction in cell proliferation at 10 to 50 uM after 48 hrs by MTT assay; format: functional, cell-based; how it was run: as §2
MCF7 [28] = assay: Cytotoxicity against human MCF7 cells expressing VP16-CREB mutant assessed as reduction in cell proliferation at 10 to 50 uM after 48 hrs by MTT assay; format: functional, cell-based; how it was run: as §2

Question: With `O=C(Nc1ccc(C(F)(F)F)cc1)c1cc2ccccc2cc1O` as the compound, how does the GI50 (MDA-MB-468) read?
Answer: 63.3 µM

Question: And the GI50 (MDA-MB-231)?
Answer: 64.2 µM

Question: And the GI50 (MCF7 [1])?
Answer: 3.62 µM

Question: What about the GI50 (A549 [2]) of the same compound?
Answer: 4.15 µM

Question: And the pIC50 [3]?
Answer: 5.17

Question: What about the pIC50 [4] of the same compound?
Answer: < 4.30

Question: Which GI50 (MDA-MB-468) does the source give for `O=C(Nc1cnccn1)c1cc2ccccc2cc1O` here?
Answer: 37.6 µM

Question: And the GI50 (MDA-MB-231)?
Answer: > 100 µM

Question: And the GI50 (MCF7 [1])?
Answer: 17.9 µM

Question: What about the GI50 (A549 [2]) of the same compound?
Answer: 33.2 µM

Question: And the pIC50 [3]?
Answer: < 4.30

Question: And the pIC50 [4]?
Answer: 4.69

Question: Which inhibition (A549 [5]) does the source give for `O=C(Nc1ccc(Cl)cc1)c1cc2ccccc2cc1O` here?
Answer: Active

Question: And the inhibition (A549 [6])?
Answer: Active

Question: And the GI50 (MDA-MB-468)?
Answer: 1.46 µM

Question: What about the GI50 (MDA-MB-231) of the same compound?
Answer: 2.35 µM

Question: And the GI50 (MCF7 [1])?
Answer: 2.81 µM

Question: And the GI50 (A549 [2])?
Answer: 2.9 µM

Question: What about the pIC50 [3] of the same compound?
Answer: 5.64

Question: What about the pIC50 [4] of the same compound?
Answer: 5.54

Question: And the Activity (HFF)?
Answer: Non-toxic

Question: And the Activity (HMEC)?
Answer: Non-toxic

Question: And the Activity (MCF7 [7])?
Answer: Active

Question: And the Activity (MCF7 [8])?
Answer: inactive

Question: And the Activity (A549 [9])?
Answer: 0.58%

Question: What about the Activity (A549 [10]) of the same compound?
Answer: 4.2%

Question: And the Activity (A549 [11])?
Answer: 19.4%

Question: What about the viability at 10 µM (A549 [12]) of the same compound?
Answer: 75.9%

Question: And the Activity (A549 [13])?
Answer: 1.42%

Question: And the Activity (A549 [14])?
Answer: 2.9%

Question: And the Activity (A549 [15])?
Answer: 10.1%

Question: What about the viability at 7.5 µM (A549 [16]) of the same compound?
Answer: 85.6%

Question: And the Activity (A549 [17])?
Answer: 1.36%

Question: What about the Activity (A549 [18]) of the same compound?
Answer: 3.06%

Question: What about the Activity (A549 [19]) of the same compound?
Answer: 6.5%

Question: And the viability at 5 µM (A549 [20])?
Answer: 89.1%

Question: What about the Activity (A549 [21]) of the same compound?
Answer: Active

Question: And the inhibition [22]?
Answer: inactive

Question: And the inhibition (A549 [23])?
Answer: Active

Question: And the inhibition (A549 [24])?
Answer: Active

Question: What about the inhibition [25] of the same compound?
Answer: inactive

Question: And the inhibition [26]?
Answer: inactive

Question: For `O=C(Nc1cccc(Cl)c1)c1cc2ccccc2cc1O`, which GI50 (MDA-MB-468) is on record?
Answer: 2.58 µM

Question: And the GI50 (MDA-MB-231)?
Answer: 4.91 µM

Question: What about the GI50 (MCF7 [1]) of the same compound?
Answer: 2.43 µM

Question: And the GI50 (A549 [2])?
Answer: 3.68 µM

Question: And the pIC50 [3]?
Answer: 5.57

Question: What about the pIC50 [4] of the same compound?
Answer: < 4.30

Question: Which Activity (MCF7 [27]) does the source give for `CN(C(=O)c1cc2ccccc2cc1O)c1ccc(Cl)cc1` here?
Answer: Active

Question: What about the Activity (MCF7 [28]) of the same compound?
Answer: Active

Question: Which results are given for `O=C(Nc1ccccc1Cl)c1cc2ccccc2cc1O`?
Answer: GI50 (MDA-MB-468): 6.65 µM; GI50 (MDA-MB-231): 17.2 µM; GI50 (MCF7 [1]): 2.27 µM; GI50 (A549 [2]): 4.83 µM; pIC50 [3]: 5.24; pIC50 [4]: 5.27

Question: Which results are given for `O=C(Nc1ccc(F)cc1)c1cc2ccccc2cc1O`?
Answer: GI50 (MDA-MB-468): 2.78 µM; GI50 (MDA-MB-231): 11.4 µM; GI50 (MCF7 [1]): 4.16 µM; GI50 (A549 [2]): 6.78 µM; pIC50 [3]: 5.31; pIC50 [4]: 5.76

Question: For `COc1ccc(NC(=O)c2cc3ccccc3cc2O)cc1`, which GI50 (MDA-MB-468) is on record?
Answer: 79.3 µM

Question: And the GI50 (MDA-MB-231)?
Answer: 75.5 µM

Question: And the GI50 (MCF7 [1])?
Answer: 6.55 µM

Question: And the GI50 (A549 [2])?
Answer: 85.7 µM

Question: And the pIC50 [3]?
Answer: < 4.30

Question: And the pIC50 [4]?
Answer: < 4.30
